Activity calls are given as the source filed them. The calls are words filed in the database; no cut-off is given here.
How the values were obtained:
[1] = tested on: Woodchuck hepatitis virus; assay: Antiviral activity against Woodchuck hepatitis virus infected in woodchuck assessed as reduction of viral antigen positive hepatocytes at 15 mg/kg, po qd for 48 weeks measured on 60th week (reference value: 26 %); type: functional, Hepatocyte; parameters: scale not given: the % may be the effect or the level left
Outline: (§1)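 Chronic WHV-carrier woodchucks, 5 per group, 15 mg/kg/day oral once daily for 48 weeks in liquid diet. Liver biopsies were taken at pretreatment, weeks 12, 36, 48 and week 60. Percentage of hepatocytes positive for WHcAg was given as group mean ± SD and compared with pretreatment and placebo.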

[2] = tested on: Woodchuck hepatitis virus; assay: Antiviral activity against Woodchuck hepatitis virus infected in woodchuck assessed as reduction of viral DNA replicative intermediate level per ug of total cell DNA at 15 mg/kg, po qd for 48 weeks (reference value: 995 +/- 736 pg); type: functional
Outline: (§2)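 Chronic WHV-carrier woodchucks, 5 per group, 15 mg/kg/day oral once daily for 48 weeks in liquid diet. Needle liver biopsies were snap-frozen in liquid nitrogen and stored at −70°C. Hepatic WHV DNA replicative intermediates were quantified by Southern blot (pg/μg total cell DNA) and WHV RNA by Northern blot; group means ± SD were compared with pretreatment and placebo.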

Marmota monax [3] = assay: Toxicity in Woodchuck hepatitis virus infected woodchuck assessed as increase of liver aspartate aminotransferase activity at 15 mg/kg, po qd for 48 weeks; type: organism-based; parameters: dose 15 mg/kg, route oral; settings: in vivo, 8064 h
Outline: (§3)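 Woodchucks chronically infected with WHV, 5 per group, received oral drug once daily in liquid diet for 48 weeks; placebo got diet only. Serum chemistry (GGT, ALP, ALT, AST, SDH, among others) was run 2 weeks pretreatment, at week 0, every other week to week 12, then monthly to week 48. Sampling continued at 2, 4, 6, 8 and 12 weeks post-treatment.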

Marmota monax [4] = assay: Toxicity in Woodchuck hepatitis virus infected woodchuck assessed as effect on hematological parameters at 15 mg/kg, po qd for 48 weeks measured up to 60 weeks; type: organism-based; parameters: dose 15 mg/kg, route oral; settings: in vivo
Outline: (§4)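 Chronic WHV-carrier woodchucks, 5 per group, were dosed orally once daily in liquid diet for 48 weeks, with a placebo diet-only group. Body weights were monitored. Complete blood counts were taken 2 weeks pretreatment, at weeks 12, 36 and 48 of treatment, and 12 weeks after withdrawal. Values were compared with placebo controls.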

Marmota monax [5] = assay: Toxicity in Woodchuck hepatitis virus infected woodchuck assessed as increase of liver alanine aminotransferase activity at 15 mg/kg, po qd for 48 weeks; type: organism-based; parameters: dose 15 mg/kg, route oral; settings: in vivo, 8064 h; outline: as §3
[6] = tested on: Woodchuck hepatitis virus; assay: Antiviral activity against Woodchuck hepatitis virus infected in woodchuck assessed as reduction of viral antigen positive hepatocytes at 15 mg/kg, po qd measured on 12th week on 48 weeks study (reference value: 55 +/- 32 %); type: functional, Hepatocyte; parameters: scale not given: the % may be the effect or the level left; outline: as §1
[7] = tested on: Woodchuck hepatitis virus; assay: Antiviral activity against Woodchuck hepatitis virus infected in woodchuck assessed as reduction of viral antigen level in serum at 15 mg/kg, po qd for 48 weeks measured on 60th week (reference value: 3.3 +/- 1.6 log10 ng/ml); type: functional
[8] = tested on: Woodchuck hepatitis virus; assay: Antiviral activity against Woodchuck hepatitis virus infected in woodchuck assessed as reduction of viral antigen positive hepatocytes at 15 mg/kg, po qd measured on 36th week on 48 weeks study (reference value: 41 +/- 25 %); type: functional, Hepatocyte; parameters: scale not given: the % may be the effect or the level left; outline: as §1
[9] = tested on: Woodchuck hepatitis virus; assay: Antiviral activity against Woodchuck hepatitis virus infected in woodchuck assessed as frequency of hepatocytes expressing viral antigen at 15 mg/kg, po qd measured on 36th week on 48 weeks study; type: functional, Hepatocyte
Outline: (§5)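 Chronic WHV-carrier woodchucks, 5 per group, given 15 mg/kg/day orally once daily for 48 weeks in liquid diet; placebo is diet alone. Liver biopsies at pretreatment, weeks 12, 36, 48 and 12 weeks after withdrawal. Cytoplasmic WHsAg staining scored 0–4: 1 ≤1%, 2 ≤2%, 3 ≤5%, 4 ≥10% of hepatocytes.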

Marmota monax [10] = assay: Toxicity in Woodchuck hepatitis virus infected woodchuck assessed as increase of serum gamma-glutamyltransferase activity at 15 mg/kg, po qd for 48 weeks; type: organism-based; parameters: dose 15 mg/kg, route oral; settings: in vivo, 8064 h; outline: as §3
[11] = tested on: Woodchuck hepatitis virus; assay: Antiviral activity against Woodchuck hepatitis virus infected in woodchuck assessed as reduction of viral antigen level in serum at 15 mg/kg, po qd for 48 weeks (reference value: 3.8 +/- 1.3 log10 ng/ml); type: functional
Marmota monax [12] = assay: Toxicity in Woodchuck hepatitis virus infected woodchuck assessed as increase of liver alkaline phosphatase activity at 15 mg/kg, po qd for 48 weeks; type: organism-based; parameters: dose 15 mg/kg, route oral; settings: in vivo, 8064 h; outline: as §3
[13] = tested on: Woodchuck hepatitis virus; assay: Antiviral activity against Woodchuck hepatitis virus infected in woodchuck assessed as reduction of viral antigen level in serum at 15 mg/kg, po qd measured on 12th week on 48 weeks study (reference value: 4.3 +/- 1.5 log10 ng/ml); type: functional
[14] = tested on: Woodchuck hepatitis virus; assay: Antiviral activity against Woodchuck hepatitis virus infected in woodchuck assessed as reduction of viral DNA replicative intermediate level per ug of total cell DNA at 15 mg/kg, po qd measured on 36th week on 48 weeks study (reference value: 1132 +/- 738 pg); type: functional; outline: as §2
[15] = tested on: Woodchuck hepatitis virus; assay: Antiviral activity against Woodchuck hepatitis virus infected in woodchuck assessed as reduction of viral DNA replicative intermediate level per ug of total cell DNA at 15 mg/kg, po qd measured on 12th week on 48 weeks study (reference value: 1495 +/- 890 pg); type: functional; outline: as §2
[16] = tested on: Woodchuck hepatitis virus; assay: Antiviral activity against Woodchuck hepatitis virus infected in woodchuck assessed as absent of lesion in portal hepatitis at 15 mg/kg, po qd for 48 weeks; type: functional, organism-based; parameters: dose 15 mg/kg
Outline: (§6)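 Adult chronic WHV-carrier woodchucks (neonatally inoculated), 5 per group, given drug once daily by dose syringe in semisynthetic liquid diet, for 48 weeks; placebo got diet alone. Ultrasound-guided needle liver biopsies under ketamine/xylazine anesthesia at pretreatment, weeks 12, 36, 48 and 12 weeks post-withdrawal. Biopsies were formalin-fixed, paraffin-embedded and H&E stained. Portal and lobular hepatitis were graded 0 (absent) to 4 (most severe).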

Marmota monax [17] = assay: Toxicity in Woodchuck hepatitis virus infected woodchuck assessed as increase of liver alanine aminotransferase activity at 15 mg/kg, po qd measured on 4 to 24 weeks on 48 week study; type: organism-based; parameters: dose 15 mg/kg, route oral; settings: in vivo; outline: as §3
[18] = tested on: Woodchuck hepatitis virus; assay: Antiviral activity against Woodchuck hepatitis virus infected in woodchuck assessed as reduction of viral RNA level per ug of total cell DNA at 15 mg/kg, po qd measured on 36th week on 48 weeks study (reference value: 33 +/- 21 pg); type: functional; outline: as §2
[19] = tested on: Woodchuck hepatitis virus; assay: Antiviral activity against Woodchuck hepatitis virus infected in woodchuck assessed as reduction of viral RNA level per ug of total cell DNA at 15 mg/kg, po qd for 48 weeks (reference value: 34 +/- 20 pg); type: functional; outline: as §2
[20] = tested on: Woodchuck hepatitis virus; assay: Antiviral activity against Woodchuck hepatitis virus infected in woodchuck assessed as frequency of hepatocytes expressing viral antigen at 15 mg/kg, po qd measured on 12th week on 48 weeks study; type: functional, Hepatocyte; outline: as §5
[21] = tested on: Woodchuck hepatitis virus; assay: Antiviral activity against Woodchuck hepatitis virus infected in woodchuck assessed as absent of lesion in portal hepatitis at 15 mg/kg, po qd measured on 12th week on 48 weeks study; type: functional, organism-based; parameters: dose 15 mg/kg; outline: as §6
Marmota monax [22] = assay: Toxicity in Woodchuck hepatitis virus infected woodchuck assessed as increase of liver sorbitol dehydrogenase activity at 15 mg/kg, po qd measured on 4 to 24 weeks on 48 week study; type: organism-based; parameters: dose 15 mg/kg, route oral; settings: in vivo; outline: as §3
Marmota monax [23] = assay: Toxicity in Woodchuck hepatitis virus infected woodchuck assessed as increase of liver sorbitol dehydrogenase activity at 15 mg/kg, po qd measured on 28 to 48 weeks on 48 week study; type: organism-based; parameters: dose 15 mg/kg, route oral; settings: in vivo; outline: as §3
[24] = tested on: Woodchuck hepatitis virus; assay: Antiviral activity against Woodchuck hepatitis virus infected in woodchuck assessed as reduction of viral DNA replicative intermediate level per ug of total cell DNA at 15 mg/kg, po qd for 48 weeks measured on 60th week (reference value: 979 pg); type: functional; outline: as §2
[25] = tested on: Woodchuck hepatitis virus; assay: Antiviral activity against Woodchuck hepatitis virus infected in woodchuck assessed as frequency of hepatocytes expressing viral antigen at 15 mg/kg, po qd for 48 weeks; type: functional, Hepatocyte; outline: as §5
[26] = tested on: Woodchuck hepatitis virus; assay: Antiviral activity against Woodchuck hepatitis virus infected in woodchuck assessed as reduction of viral RNA level per ug of total cell DNA at 15 mg/kg, po qd for 48 weeks measured on 60th week (reference value: 27 pg); type: functional; outline: as §2
Marmota monax [27] = assay: Toxicity in Woodchuck hepatitis virus infected woodchuck assessed as change in body weight at 15 mg/kg, po qd for 48 weeks measured up to 60 weeks; type: organism-based; parameters: dose 15 mg/kg, route oral; settings: in vivo; outline: as §4
[28] = tested on: Woodchuck hepatitis virus; assay: Antiviral activity against Woodchuck hepatitis virus infected in woodchuck assessed as reduction of viral antigen level in serum at 15 mg/kg, po qd measured on 36th week on 48 weeks study (reference value: 3.8 +/- 1.3 log10 ng/ml); type: functional
[29] = tested on: Woodchuck hepatitis virus; assay: Antiviral activity against Woodchuck hepatitis virus infected in woodchuck assessed as reduction of viral antigen positive hepatocytes at 15 mg/kg, po qd for 48 weeks study (reference value: 35 +/- 27 %); type: functional, Hepatocyte; parameters: scale not given: the % may be the effect or the level left; outline: as §1
[30] = tested on: Woodchuck hepatitis virus; assay: Antiviral activity against Woodchuck hepatitis virus infected in woodchuck assessed as frequency of hepatocytes expressing viral antigen at 15 mg/kg, po qd for 48 weeks measured on 60th week; type: functional, Hepatocyte; outline: as §5
[31] = tested on: Woodchuck hepatitis virus; assay: Antiviral activity against Woodchuck hepatitis virus infected in woodchuck assessed as reduction of viral RNA level per ug of total cell DNA at 15 mg/kg, po qd measured on 12th week on 48 weeks study (reference value: 46 +/- 25 pg); type: functional; outline: as §2
[32] = tested on: Woodchuck hepatitis virus; assay: Antiviral activity against Woodchuck hepatitis virus infected in woodchuck assessed as absent of lesion in lobular hepatitis at 15 mg/kg, po qd measured on 12th week on 48 weeks study; type: functional, organism-based; parameters: dose 15 mg/kg; outline: as §6

SMILES | Activity [1] [%] | Activity [2] [pg] | Activity (Marmota monax [3]) | Activity (Marmota monax [4]) | Activity (Marmota monax [5]) | Activity [6] [%] | Activity [7] [log10ng/ml] | Activity [8] [%] | Activity [9] [%] | Activity (Marmota monax [10]) | Activity [11] [log10ng/ml] | Activity (Marmota monax [12]) | Activity [13] [log10ng/ml] | Activity [14] [pg] | Activity [15] [pg] | Activity (Marmota monax [17]) | Activity [18] [pg] | Activity [19] [pg] | Activity [20] [%] | Activity [21] | also measured
Nc1nc(=O)n([C@@H]2CS[C@H](CO)O2)cc1F [EMTRICITABINE] | 64 | 428 | Toxic | Non-toxic | Toxic | 47 | 4.7 | 63 | 10 | Toxic | 4.4 | Toxic | 4.5 | 644 | 845 | Toxic | 43 | 35 | 2 | Active | Activity [16]: Active; Activity (Marmota monax [22]): Toxic; Activity (Marmota monax [23]): Toxic; Activity [24]: 1239 pg; Activity [25]: 10%; Activity [26]: 48 pg; Activity (Marmota monax [27]): Non-toxic; Activity [28]: 4.5 log10ng/ml; Activity [29]: 40%; Activity [30]: 10%; Activity [31]: 42 pg
Nc1ccn([C@@H]2CS[C@H](CO)O2)c(=O)n1 [LAMIVUDINE] | 48 | 413 | Toxic | Non-toxic | Toxic | 39 | 4.6 | 59 | 5 | Toxic | 4.4 | Toxic | 4.7 | 1133 | 982 | Toxic | 47 | 33 | 1 | Active | Activity [32]: Active; Activity (Marmota monax [22]): Toxic; Activity (Marmota monax [23]): Toxic; Activity [24]: 1063 pg; Activity [25]: 5%; Activity [26]: 46 pg; Activity (Marmota monax [27]): Non-toxic; Activity [28]: 5.2 log10ng/ml; Activity [29]: 36%; Activity [30]: 5%; Activity [31]: 39 pg
